Experimental data reported in PubChem BioAssay.
Records with an inconclusive call do not appear. Active and inactive are the calls of the source.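 The calls were made as follows, unless noted: active = inhibition over a set limit, the all-compound mean plus 3 SD, in both replicate runs; inconclusive = over that limit in just one replicate run; inactive = at or under that limit in both runs.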

What was measured:
[1] = S. cerevisiae growth inhibition in permissive medium (OD615), pilot counter-assay for S. cerevisiae lifespan shortening project, permissive growth control (AID 705;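 active = growth inhibition above 25% in both replicates, a cutoff set 3 SD above the mean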); conditions: OD615, 24 h, at 10 µM, active compounds read high
In short: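 System: Engineered DeaD yeast | Buffer or medium: SC raffinose/galactose permissive medium | Doses: 10 µM single dose, 0.25% DMSO | Times: 24 h exposure, 30 °C | Measured by: OD615 turbidity read | Read-out: Yeast growth inhibition indicated by reduced 24 h OD615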

[2] = S. cerevisiae growth inhibition in restrictive medium, OD615, pilot screen, restrictive growth control, yeast lifespan reduction project (AID 706;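 active = growth inhibition above a set limit, 3 SD over mean compound inhibition, in both replicates, cut at about 43% in these data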;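 also: modified DeaD lifespan yeast strain shifted to restrictive glucose medium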); conditions: OD615, 48 h, at 10 µM, active compounds read high
In short: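 Assay system: engineered S. cerevisiae DeaD strain; Buffer or medium: CSMM-D glucose medium; Dosing: 10 µM compound, 0.25% DMSO; Times: cell pre-growth 4 h, compound exposure 48 h, 30 °C; Detection: absorbance (optical density) measured at 615 nm.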

[3] = doxorubicin toxicity protection in MRP-1 cells – H69AR cells, CellTiter-Glo, duplicate, MRP-1 activator project, pilot screen (AID 807;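 active = viability increase at or above a cutoff of the median across tested compounds plus 3 SD, cut at about 8.5% in these data, passing the limit was not always enough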;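 also: compound pretreatment 18-22 h then 72 h combined with doxorubicin; 0% = doxorubicin alone and 100% = vehicle without doxorubicin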); conditions: H69AR viability with doxorubicin, CellTiter-Glo luminescence; at 10 µM; active compounds read high
[4] = viability of HCT116 without oncogenic beta-catenin – human colon tumor cells, pilot screen (AID 823;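 active = cell viability at or below a set limit in both duplicate runs, the limit being the all-compound median minus 4 SD, cut at about 23% in these data, passing the limit was not always enough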;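 also: 0% = wells killed by 20 µM Hyamine and 100% = untreated DMSO cell wells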); conditions: HCT116 beta-catenin knockout viability, CellTiter-Glo, 60 h; at 10 µM; active compounds read low
[5] = viability of PTEN-null HCT116 cells – cell-based, HCT116 clonal line, CellTiter-Glo, pilot screen (AID 824;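 active = viability at or below 27.92% in each of two runs, the all-compound median minus 4 SD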;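 also: 0% = 20 µM Hyamine control and 100% = vehicle cell control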); conditions: HCT116 PTEN-deleted viability, 60 h, at 10 µM, active compounds read low
[6] = RAM pathway blockade in budding yeast – dse1pr::URA3 reporter, 5-FOA selection, pilot screen (AID 869);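 also: 0% = DMSO wells with no growth and 100% = 10 µM 1-NA-PP1 with full growth; RAM network block rescues cells from 5-FOA so hits raise OD615 growth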; conditions: S. cerevisiae dse1pr::URA3 5-FOA growth, OD615, 2 d; at 10 µM; active compounds read high; strain carries analog-sensitive mutant Cbk1 kinase
[7] = RAM signaling pathway blockade in yeast – S. cerevisiae, Pdr1DBD-CYC8 efflux-inhibited sensitized strain, primary screen (AID 1298;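 active = RAM network inhibition above 8.4% in each of two replicates, 3 SD over the compound average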;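 also: 0% = DMSO untreated cells without growth and 100% = 10 µM 1-NA-PP1 full growth; higher means more yeast growth rescued from 5-FOA killing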); conditions: S. cerevisiae cbk1-as DSE1-URA3 strain, 5-FOA growth OD615, 2 d; at 50 µM; active compounds read high

O=C(O)c1ccc(CSc2nnc(-c3ccco3)o2)cc1
inactive: growth inhibition [1] 7.71% | growth inhibition [2] 9.04% | viability increase [3] 0.19% | viability [4] 108% | viability [5] 96.6% | inhibition [6] 0.595% | RAM network inhibition [7] 3.22%

COC(=O)c1ccc(C)c(NS(=O)(=O)c2ccc(OC)cc2)c1
active: viability [4] 16.6% | viability [5] 20.5%
inactive: growth inhibition [1] -0.83% | growth inhibition [2] -23.9% | viability increase [3] -5.33% | inhibition [6] 2.15% | RAM network inhibition [7] 9.79%

COc1ccc(OC)c(N(CC(=O)NCCSc2ccccc2)S(C)(=O)=O)c1
inactive: growth inhibition [1] -4.86% | growth inhibition [2] -9.71% | viability increase [3] -3.1% | viability [4] 96.9% | viability [5] 95.5% | inhibition [6] 0.23% | RAM network inhibition [7] 4.35%

CC(=O)Nc1nc2c(F)cccc2s1
inactive: growth inhibition [1] -14.9% | growth inhibition [2] -3% | viability increase [3] -2.43% | viability [4] 96.5% | viability [5] 91.2% | inhibition [6] 1.6% | RAM network inhibition [7] 7.94%

N#CC1=C2SCN(Cc3ccco3)CN2C(=O)CC1c1c(F)cccc1Cl (configuration not stated)
inactive: growth inhibition [1] -2.04% | growth inhibition [2] 20.3% | viability increase [3] -4.91% | viability [4] 88% | viability [5] 88.1% | inhibition [6] 1.95% | RAM network inhibition [7] 4.76%

CC(C)CC(NS(=O)(=O)c1ccc2c(c1)oc(=O)n2C)C(=O)N1CC=C(c2ccccc2)CC1 (configuration not stated)
inactive: growth inhibition [1] -18.2% | growth inhibition [2] -14.5% | viability increase [3] -3.44% | viability [4] 85.9% | viability [5] 83.3% | inhibition [6] 0.535% | RAM network inhibition [7] 6.89%

Cc1ccc2oc3c(c(=O)c2c1)C(c1cccc(Cl)c1)N(CCCN1CCOCC1)C3=O (configuration not stated)
inactive: growth inhibition [1] -0.165% | growth inhibition [2] 2.74% | viability increase [3] -3.81% | viability [4] 76.8% | viability [5] 79% | inhibition [6] 0.735% | RAM network inhibition [7] 2.4%

COc1ccc(-c2noc(Cc3ccccc3OC)n2)cc1
inactive: growth inhibition [1] -15.1% | growth inhibition [2] -10.5% | viability increase [3] 1.93% | viability [4] 94% | viability [5] 83.7% | inhibition [6] 1.83% | RAM network inhibition [7] 1.94%

CC(C)CN(CC(C)C)c1nnc(N)s1
inactive: growth inhibition [1] 3.15% | growth inhibition [2] 2.1% | viability increase [3] 1.25% | viability [4] 103% | viability [5] 99.5% | inhibition [6] 0.56% | RAM network inhibition [7] 1.13%

CCCCOc1ccc(NC(=O)C2CC=CCC2C(=O)O)cc1 (configuration not stated)
inactive: growth inhibition [1] -5.44% | growth inhibition [2] -26.4% | viability increase [3] -2.19% | viability [4] 81.9% | viability [5] 79.5% | inhibition [6] 0.51% | RAM network inhibition [7] 0.37%

CCOc1ccc(CC(=O)NCc2cn3c(C)csc3n2)cc1
inactive: growth inhibition [1] -5.88% | growth inhibition [2] 12.6% | viability increase [3] -0.15% | viability [4] 97.4% | viability [5] 102% | inhibition [6] 1.14% | RAM network inhibition [7] 6.38%

COC(=O)c1ccc(CSc2nc3c(c(=O)n2-c2ccc(Br)cc2)SCC3)o1
inactive: growth inhibition [1] -15.5% | growth inhibition [2] -19.8% | viability increase [3] -3.79% | viability [4] 80.9% | viability [5] 76% | inhibition [6] 1.67% | RAM network inhibition [7] 7.53%

O=C(COC(=O)C1CCCO1)Nc1cccc(C(F)(F)F)c1 (configuration not stated)
inactive: growth inhibition [1] -22.8% | growth inhibition [2] -15.9% | viability increase [3] 0% | viability [4] 91.8% | viability [5] 94.5% | inhibition [6] 1.63% | RAM network inhibition [7] 2.45%

O=C(CSc1nnc(-c2cccnc2)n1Cc1ccco1)c1ccc(Br)cc1
inactive: growth inhibition [1] 1.25% | growth inhibition [2] 32.4% | viability increase [3] -1.99% | viability [4] 79.9% | viability [5] 86.8% | inhibition [6] 0.005% | RAM network inhibition [7] 10%

COc1cc(C)c(C)cc1S(=O)(=O)N1CCN(Cc2ccccc2)CC1
inactive: growth inhibition [1] 9.11% | growth inhibition [2] -12.5% | viability increase [3] -3.89% | viability [4] 96.3% | viability [5] 93.5% | inhibition [6] 0.025% | RAM network inhibition [7] 5%

O=C(CCCCCN1C(=O)C2C3C=CC(C3)C2C1=O)Nc1nccs1 (configuration not stated)
inactive: growth inhibition [1] -3.44% | growth inhibition [2] -2.41% | viability increase [3] -1.31% | viability [4] 100% | viability [5] 91.5% | inhibition [6] 0.215% | RAM network inhibition [7] 4.28%

CCOCCCNC(=O)c1cn(C)c2ccc(S(=O)(=O)N(C)C3CCCCC3)cc2c1=O
inactive: growth inhibition [1] -5.04% | growth inhibition [2] -14.3% | viability increase [3] -4.93% | viability [4] 108% | viability [5] 101% | inhibition [6] 0.93% | RAM network inhibition [7] -0.73%

COc1cc(=O)[nH]c(=O)n1C(=O)Cc1ccccc1
inactive: growth inhibition [1] -1.48% | growth inhibition [2] -1.73% | viability increase [3] 0% | viability [4] 97.4% | viability [5] 104% | inhibition [6] -0.145% | RAM network inhibition [7] 4.08%

Cc1cc(NC(=O)CSc2ccc3nnc(-c4ccccn4)n3n2)no1
inactive: growth inhibition [1] -3.09% | growth inhibition [2] 10.1% | viability increase [3] -1.04% | viability [4] 102% | viability [5] 90.4% | inhibition [6] 0.535% | RAM network inhibition [7] 1.71%

COc1ccc(NC(=O)c2cc3ccccn3n2)cc1
inactive: growth inhibition [1] -2.21% | growth inhibition [2] 0.42% | viability increase [3] -0.18% | viability [4] 81% | viability [5] 73.1% | inhibition [6] -0.545% | RAM network inhibition [7] 0.83%

Cc1ccnc(Nc2nc3ccccc3o2)n1
inactive: growth inhibition [1] 2.6% | growth inhibition [2] 24.6% | viability increase [3] -4.36% | viability [4] 62% | viability [5] 57.7% | inhibition [6] 0.905% | RAM network inhibition [7] 4.15%

CCCC1(C(=O)O)NC(c2ccccc2O)C2C(=O)N(Cc3ccccc3)C(=O)C21 (configuration not stated)
inactive: growth inhibition [1] 7.11% | growth inhibition [2] 6.84% | viability increase [3] -1.02% | viability [4] 97.5% | viability [5] 90.8% | inhibition [6] 0.45% | RAM network inhibition [7] 0.88%

CC(=O)c1cccc(NC(=O)c2cc(C(C)C)on2)c1
inactive: growth inhibition [1] -14.6% | growth inhibition [2] 0.275% | viability increase [3] -1.46% | viability [4] 104% | viability [5] 97.7% | inhibition [6] 0.785% | RAM network inhibition [7] 0.94%

Cc1cc(C)cc(OCC(=O)Nc2cccc(-c3nc4ncccc4o3)c2)c1
inactive: growth inhibition [1] -7.77% | growth inhibition [2] -1.93% | viability increase [3] -1.93% | viability [4] 65.4% | viability [5] 59.7% | inhibition [6] 3.17% | RAM network inhibition [7] 6.74%

CCc1cccc(Nc2cc(C)nc3ncnn23)c1
inactive: growth inhibition [1] -5.35% | growth inhibition [2] -1.55% | viability increase [3] -0.66% | viability [4] 99.8% | viability [5] 93% | inhibition [6] 0.465% | RAM network inhibition [7] 6.68%

O=C(O)C1C2C=CC3(CN(Cc4ccco4)C(=O)C13)O2 (configuration not stated)
inactive: growth inhibition [1] -11.7% | growth inhibition [2] 4.86% | viability increase [3] -0.96% | viability [4] 112% | viability [5] 95.6% | inhibition [6] 0.815% | RAM network inhibition [7] -0.52%

CCc1cccc(OCCCCNCCOC)c1
inactive: growth inhibition [1] -2.16% | growth inhibition [2] -11.6% | viability increase [3] -0.86% | viability [4] 89.1% | viability [5] 99.3% | inhibition [6] 2.08% | RAM network inhibition [7] -0.32%

COc1ccc(OC)c(NC(=O)c2ccc(CN3CCOCC3)cc2)c1
inactive: growth inhibition [1] 9.65% | growth inhibition [2] 0.145% | viability increase [3] 0.88% | viability [4] 104% | viability [5] 111% | inhibition [6] 1.52% | RAM network inhibition [7] 4.85%

CC1=C(C(N)=O)C(c2ccccn2)n2nc(SCc3ccccc3Cl)nc2N1 (configuration not stated)
inactive: growth inhibition [1] -4.42% | growth inhibition [2] -12.1% | viability increase [3] -1.33% | viability [4] 90.5% | viability [5] 83.3% | inhibition [6] 1.04% | RAM network inhibition [7] 0.26%

COc1ccccc1NC(=O)C1=C(C)NC(=O)NC1c1cccc(OC)c1OC (configuration not stated)
inactive: growth inhibition [1] -3.89% | growth inhibition [2] 2.57% | viability increase [3] -2.1% | viability [4] 104% | viability [5] 94.8% | inhibition [6] 0.545% | RAM network inhibition [7] 3.58%

CC1CCCCC1NC(=O)C1CCN(C(=O)c2sccc2-n2cccc2)CC1 (configuration not stated)
inactive: growth inhibition [1] -4.95% | growth inhibition [2] -6.6% | viability increase [3] -1.22% | viability [4] 105% | viability [5] 94.8% | inhibition [6] 2.28% | RAM network inhibition [7] 4.86%

CCOc1ccc(C2N(c3ccc(OC)cc3)C(=O)C3CCCN32)cc1OC (configuration not stated)
inactive: growth inhibition [1] -1.7% | growth inhibition [2] -0.11% | viability increase [3] -2.39% | viability [4] 98.7% | viability [5] 101% | inhibition [6] 1.57% | RAM network inhibition [7] 3%

O=C(c1cc(C2CC2)on1)N1CCOCC1
inactive: growth inhibition [1] -4.11% | growth inhibition [2] -0.575% | viability increase [3] 0.15% | viability [4] 96% | viability [5] 98.7% | inhibition [6] 1.57% | RAM network inhibition [7] 2.93%

COc1cc(S(=O)(=O)N2CCN(Cc3ccc4c(c3)OCO4)CC2)c(C)cc1C
inactive: growth inhibition [1] -4.19% | growth inhibition [2] -11.6% | viability increase [3] -4.77% | viability [4] 57.5% | viability [5] 71.1% | inhibition [6] 2.5% | RAM network inhibition [7] 5.84%

CC1CCN(C(=O)CSc2nnc(Cc3cccn3C)n2-c2ccc(F)cc2)CC1
inactive: growth inhibition [1] -5.51% | growth inhibition [2] 10.6% | viability increase [3] -0.49% | viability [4] 88.7% | viability [5] 92% | inhibition [6] 1.79% | RAM network inhibition [7] 2.35%

N#CCCN1CCN(C(CNS(=O)(=O)c2ccc(Cl)cc2)c2ccccc2)CC1 (configuration not stated)
inactive: growth inhibition [1] -11.4% | growth inhibition [2] -16.5% | viability increase [3] -1.72% | viability [4] 95.3% | viability [5] 94.8% | inhibition [6] 1.9% | RAM network inhibition [7] 6.39%
